Test results from ChEMBL document CHEMBL3580610, “Design, Synthesis, and Evaluation of Thyronamine Analogues as Novel Potent Mouse Trace Amine Associated Receptor 1 (mTAAR1) Agonists” (J Med Chem, 2015).
Activity calls are given as the source filed them. The rule behind the calls is not given here.

Assays:
[1] = tested on: Heart; assay: Reduction in cardiac out put in male Wistar rat heart assessed as aortic and coronary flow measured as rate of duration of experiment at 40 uM by Cardiac perfusion technique; type: functional
[2] = tested on: Heart; assay: Reduction in cardiac out put in male Wistar rat heart assessed as aortic and coronary flow at 40 uM within 10 mins by Cardiac perfusion technique relative to control; type: functional
[3] = tested on: Mus musculus; assay: Induction of plasma glucose level in fasted CD1 mouse at 4 ug/kg, ip after 15 mins glucorefractometry relative to T1AM; type: functional, organism-based
Procedure, shortened: (§1)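 Male CD-1 mice were fasted 4 h (8 to 12 h) and given a single ip dose (1.32, 4 or 11 μg·kg−1) or saline; n = 10 per group. Tail-vein blood glucose was read by glucorefractometer 15 min after injection. One-way ANOVA with Student−Newman−Keuls post hoc test, P < 0.05; mean ± SEM.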

[4] = tested on: Heart; assay: Reduction in cardiac out put in male Wistar rat heart assessed as aortic and coronary flow at 20 to 40 uM after 30 mins by Cardiac perfusion technique; type: functional, tissue-based
Procedure, shortened: (§2)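 Male Wistar rats (275−300 g) were anesthetized with ether/air and given 1000 U heparin iv (femoral vein). The heart was excised and perfused as a working heart (atrial 20 cm, aortic 100 cm cannulae). After 5 min equilibration, it was perfused 60 min with buffer containing DMSO vehicle or escalating doses in DMSO. Cardiac output = aortic + coronary flow. 30-min values are expressed as % of baseline. IC50 from sigmoidal nonlinear regression; 3−7 hearts per group, mean ± SE.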

[5] = molecular target: Trace amine-associated receptor 1 (Mus musculus, UniProt Q923Y8); assay: Agonist activity at mouse TAAR1 expressed in HEK293 cells coexpressing cAMP BRET biosensor assessed as induction of CAMP production after 20 mins by bioluminescence resonance energy transfer assay; type: functional, cell-based
Sequence of Trace amine-associated receptor 1 (Q923Y8 whole entry): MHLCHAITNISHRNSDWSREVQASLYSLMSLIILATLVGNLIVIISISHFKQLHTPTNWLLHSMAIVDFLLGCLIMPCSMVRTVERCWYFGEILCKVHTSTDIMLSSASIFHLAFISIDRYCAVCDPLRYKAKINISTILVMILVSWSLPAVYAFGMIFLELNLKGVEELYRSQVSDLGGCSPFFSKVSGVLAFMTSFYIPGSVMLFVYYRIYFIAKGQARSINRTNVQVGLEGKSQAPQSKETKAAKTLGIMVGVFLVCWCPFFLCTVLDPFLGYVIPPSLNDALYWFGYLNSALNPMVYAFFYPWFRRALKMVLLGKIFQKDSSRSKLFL
Procedure, shortened: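 HEK-293 cells transiently transfected with mTAAR1 (or empty vector as control) plus EPAC cAMP BRET biosensor. Read started immediately after agonist addition, continuing ~20 min. IBMX 200 μM final present throughout. Initial screen at 10 μM; actives then run as dose-response. Emission read in 465−505 and 515−555 nm windows, acceptor/donor ratio taken. EC50 from nonlinear one-site fit; 4−6 independent experiments, mean ± SEM.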

[6] = molecular target: Trace amine-associated receptor 1 (Mus musculus) (UniProt Q923Y8); assay: Agonist activity at mouse TAAR1 expressed in HEK293 cells coexpressing cAMP BRET biosensor assessed as induction of CAMP production after 20 mins by bioluminescence resonance energy transfer assay relative to control; type: functional, cell-based
Sequence of Trace amine-associated receptor 1 (Mus musculus) (Q923Y8 whole entry): as above
Procedure, shortened: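 Transient co-transfection of HEK-293 cells with mTAAR1 and the EPAC cAMP BRET biosensor; empty vector as control. Assayed with IBMX at 200 μM final. Screened at 10 μM, then dose-response on actives. Read-out is the acceptor/donor ratio from the 465−505 and 515−555 nm windows; time courses read for about 20 min after agonist addition. EC50 from nonlinear regression (one site specific binding); 4−6 independent experiments, mean ± SEM.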

[7] = tested on: Heart; assay: Reduction in cardiac out put in male Wistar rat heart assessed as aortic and coronary flow after 30 mins by Cardiac perfusion technique; type: functional, tissue-based; conditions: 0.5 h; procedure, shortened: as §2
[8] = tested on: Mus musculus; assay: Induction of plasma glucose level in fasted CD1 mouse at 1.32 ug/kg, ip after 15 mins glucorefractometry relative to T0AM; type: functional, organism-based; procedure, shortened: as §1

For `Cc1cc(OCCN)ccc1Cc1ccc(N)cc1`, the Time [1] was 1 h, the inhibition at 40 µM [2] was 60% and the Activity [3] was “Active”. For the same compound, the inhibition [4] was “Active”, the EC50 [5] was 240 nM and the Emax [6] was 75%. The IC50 [7] was 30 µM.
For `NCCc1ccc(Oc2ccc(O)cc2)c(I)c1`, the EC50 [5] was 189 nM and the IC50 [7] was 27 µM.
With `NCCOc1ccc(Cc2ccc(N)cc2)cc1` the Activity [8] was “inactive”, the EC50 [5] was 1700 nM and the Emax [6] was 40%. The IC50 [7] was 34 µM.
`NCCOc1ccc(Cc2ccc(O)cc2)cc1` showed an EC50 [5] of 2200 nM and an Emax [6] of 80%.
In the case of `Cc1cc(OCC(=O)O)ccc1Cc1ccc(N)cc1`, the Activity [8] is reported as “Active” and the IC50 [7] is reported as 30 µM.
`Nc1ccc(Cc2ccc(OCC(=O)O)cc2)cc1` was tested, and the Activity [8] was “inactive” and the IC50 [7] was 30 µM.
Work on `NCCc1ccc(Cc2ccc(N)cc2)cc1` yielded an EC50 [5] of 800 nM and an Emax [6] of 100%.
With `NCCc1ccccc1` [PHENETHYLAMINE] the EC50 [5] was 138 nM.
